Test results taken from ChEMBL document CHEMBL1649122, “Abc1p is a multidrug efflux transporter that tips the balance in favor of innate azole resistance in Candida krusei” (2009).
Each block holds one molecule with its values, some of them ahead of it. Calls of active or inactive are those of the source. The calls are words filed in the database; no cut-off is given here.

Legend:
Settings in all cases: Pichia kudriavzevii
[1] = biological target: ATP binding cassette transporter Abc1p (Issatchenkia orientalis) (UniProt Q09GQ4); assay: Inhibition of Candida krusei ABC1 expressed in Saccharomyces cerevisiae isolate ADdelta at 16 nM
Method in brief: (§1)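 Agarose disk-diffusion test of S. cerevisiae AD overexpressing C. krusei Abc1p, with the parent AD strain as comparison. Cells were pregrown from YPD overnight into CSM to mid-log at 30°C. They were seeded at OD600 0.008 in CSM with 0.6% agarose, overlaid on CSM agar (pH 7.0). Paper disks carrying set nmol amounts of xenobiotic were applied, and plates were incubated at 30°C for 48 h before reading growth inhibition zones.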

[2] = biological target: ATP binding cassette transporter Abc1p (Issatchenkia orientalis) (UniProt Q09GQ4); assay: Inhibition of Candida krusei IF011 Abc1p assessed as reduction of itraconazole MIC at 5 ug after 48 hrs by agarose diffusion assay
[3] = biological target: ATP binding cassette transporter Abc1p (Issatchenkia orientalis) (UniProt Q09GQ4); assay: Inhibition of Candida krusei Abc1p expressed in Saccharomyces cerevisiae isolate AD assessed as reduction of itraconazole MIC at 5 ug after 48 hrs by agarose diffusion assay
[4] = biological target: ATP binding cassette transporter Abc1p (Issatchenkia orientalis) (UniProt Q09GQ4); assay: Inhibition of Candida krusei B2399 Abc1p assessed as reduction of itraconazole MIC at 5 ug after 48 hrs by agarose diffusion assay
[5] = biological target: ATP binding cassette transporter Abc1p (Issatchenkia orientalis) (UniProt Q09GQ4); assay: Inhibition of Candida krusei ABC1 expressed in Saccharomyces cerevisiae isolate ADdelta at 0.24 nM
[6] = biological target: ATP binding cassette transporter Abc1p (Issatchenkia orientalis) (UniProt Q09GQ4); assay: Inhibition of Candida krusei ABC1 expressed in Saccharomyces cerevisiae isolate ADdelta at 2.5 uM; method in brief: as §1
[7] = biological target: ATP binding cassette transporter Abc1p (Issatchenkia orientalis) (UniProt Q09GQ4); assay: Inhibition of Candida krusei ABC1 expressed in Saccharomyces cerevisiae isolate ADdelta at 131 nM; method in brief: as §1
[8] = biological target: ATP binding cassette transporter Abc1p (Issatchenkia orientalis) (UniProt Q09GQ4); assay: Inhibition of Candida krusei ABC1 expressed in Saccharomyces cerevisiae isolate ADdelta at 620 nM; method in brief: as §1

Activity [1]: Active
Structure (SMILES): CC/N=c1\cc2oc3cc(NCC)c(C)cc3c(-c3ccccc3C(=O)OCC)c-2cc1C

Activity [2]: Active | Activity [3]: Active | Activity [4]: Active
Structure (SMILES): C=CC[C@@H]1/C=C(\C)C[C@H](C)C[C@H](OC)[C@H]2O[C@@](O)(C(=O)C(=O)N3CCCC[C@H]3C(=O)O[C@H](/C(C)=C/[C@@H]3CC[C@@H](O)[C@H](OC)C3)[C@H](C)[C@@H](O)CC1=O)[C@H](C)C[C@@H]2OC

Structure (SMILES): C/C1=C/C(=O)O[C@@H]2C[C@@H](CC[C@H](C)/C=C\C=C\CC1)O[C@@](O)([C@@H]1CSC(=O)N1)C2
Activity [5]: Active

Activity [6]: inactive
Structure (SMILES): C[C@H]1c2cccc(O)c2C(=O)C2=C(O)[C@]3(O)C(=O)C(C(N)=O)=C(O)[C@@H](N(C)C)[C@@H]3[C@@H](O)[C@@H]21

Activity [7]: Active
Structure (SMILES): COC(=O)c1ccccc1-c1c2ccc(=N)cc-2oc2cc(N)ccc12

Activity [8]: inactive
Structure (SMILES): CN1CCN(CCCN2c3ccccc3Sc3ccc(C(F)(F)F)cc32)CC1
